Laboratory results published in ChEMBL document CHEMBL3351933, “Indimicins A-E, Bisindole Alkaloids from the Deep-Sea-Derived Streptomyces sp. SCSIO 03032” (J Nat Prod, 2014).
Calls of active or inactive are those of the source. The rule behind the calls is not given here.

Key:
Bacillus subtilis = experiment: Antimicrobial activity against Bacillus subtilis SCSIO BS01 by the broth microdilution method; type: functional
MCF7 = experiment: Cytotoxicity against human MCF7 cells by SRB assay; type: functional, cell-based
Method in brief: (§1)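 Sulforhodamine B (SRB) cytotoxicity assay, following an earlier published protocol, run in vitro against a four-line human tumor panel: HepG2 (hepatocellular liver carcinoma), MCF7 (breast adenocarcinoma), NCI-H460 (non-small-cell lung cancer) and SF268 (glioma). IC50 values reported in μM.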

Bacillus thuringiensis = experiment: Antimicrobial activity against Bacillus thuringiensis SCSIO BT01 by the broth microdilution method; type: functional
Candida albicans = experiment: Antimicrobial activity against Candida albicans ATCC10231 by the broth microdilution method; type: functional
HepG2 = experiment: Cytotoxicity against human HepG2 cells by SRB assay; type: functional, cell-based; method in brief: as §1
NCI-H460 = experiment: Cytotoxicity against human NCI-H460 cells by SRB assay; type: functional, cell-based; method in brief: as §1
Staphylococcus aureus = experiment: Antimicrobial activity against Staphylococcus aureus ATCC 29213 by the broth microdilution method; type: functional
Escherichia coli = experiment: Antimicrobial activity against Escherichia coli ATCC 25922 by the broth microdilution method; type: functional

SMILES | MIC (Bacillus subtilis) [µg/mL] | IC50 (MCF7) [µM] | MIC (Bacillus thuringiensis) [µg/mL] | MIC (Candida albicans) [µg/mL] | inhibition (HepG2) | inhibition (NCI-H460) | MIC (Staphylococcus aureus) [µg/mL] | MIC (Escherichia coli) [µg/mL]
CN1C[C@](C)(c2cn(C)cc2-c2c[nH]c3ccc(Cl)cc23)c2cc(Cl)ccc21 | > 128 | > 10 | > 128 | > 128 | inactive | inactive | > 128 | > 128
COC(=O)c1c(-c2c[nH]c3ccc(Cl)cc23)c(-c2c[nH]c3ccc(Cl)cc23)cn1C | > 128 | > 10 | > 128 | > 128 | inactive | inactive | > 128 | > 128
CN1c2ccc(Cl)cc2[C@@]2(C)c3c[nH]cc3-c3c([nH]c4ccc(Cl)cc34)[C@@H]12 | > 128 | > 10 | > 128 | > 128 | inactive | inactive | > 128 | > 128
Cc1[nH]cc2c1-c1c([nH]c3ccc(Cl)cc13)[C@H]1N(C)c3ccc(Cl)cc3[C@@]21C | > 128 | > 10 | > 128 | > 128 | inactive | inactive | > 128 | > 128
CN1c2ccc(Cl)cc2[C@@]2(C)c3cn(C)cc3-c3c([nH]c4ccc(Cl)cc34)[C@@H]12 | > 128 | > 10 | > 128 | > 128 | inactive | inactive | > 128 | > 128
Cc1c2c(cn1C)[C@]1(C)c3cc(Cl)ccc3N(C)[C@@H]1c1[nH]c3ccc(Cl)cc3c1-2 | > 128 | 10 | > 128 | > 128 | inactive | inactive | > 128 | > 128
COC(=O)c1c(-c2c[nH]c3ccc(Cl)cc23)c(-c2c[nH]c3ccc(Cl)cc23)c(C(=O)OC)n1C | > 128 | > 10 | > 128 | > 128 | inactive | inactive | > 128 | > 128
